≈ marks a conversion by molar mass, not a printed value. Calls of active or inactive are those of the source. The rule behind the calls is not given here.
What was measured:
Format in all cases: functional
Daoy = assay: Cytotoxicity against human DaOY cells by MTT assay; details: read-out: ED50 (the source's name)
RAW264.7 [1] = assay: Antiinflammatory activity against LPS-stimulated mouse RAW264.7 cells assessed as reduction in iNOS level at 10 uM relative to control; design: scale not given: the % may be the effect or the level left
Method in brief: (§1)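 Immunoblot measured iNOS and COX-2 protein levels in RAW264.7 macrophages stimulated with LPS and treated at 10 μM. Levels are expressed as a percentage of cells given LPS alone.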

HEp-2 = assay: Cytotoxicity against human Hep2 cells by MTT assay; details: read-out: ED50 (the source's name)
MCF7 = assay: Cytotoxicity against human MCF7 cells by MTT assay; details: read-out: ED50 (the source's name)
RAW264.7 [2] = assay: Antiinflammatory activity against LPS-stimulated mouse RAW264.7 cells assessed as reduction in COX-2 level at 10 uM relative to control; method in brief: as §1
HeLa = assay: Cytotoxicity against human HeLa cells by MTT assay; details: read-out: ED50 (the source's name)

Row | Compound | EC50 (Daoy) | Activity (RAW264.7 [1]) | EC50 (HEp-2) | EC50 (MCF7) | Activity (RAW264.7 [2]) | EC50 (HeLa)
1 | C=C1C[C@H]2O[C@H]([C@H]3[C@@H]2[C@](C)(OC(C)=O)CC[C@@H]3C(C)C)[C@](C)(OC(=O)CCC)CC[C@@H]1O [SIMPLEXIN A] | 10.4 µg/mL (≈ 23 µM) | 15.9% | 12.1 µg/mL (≈ 26.9 µM) | 12.1 µg/mL (≈ 26.8 µM) | inactive | > 20 µg/mL
2 | CCCC(=O)O[C@]1(C)CC[C@H](O)[C@@](C)(O)C[C@H]2O[C@@H]1[C@H]1[C@@H]2[C@](C)(OC(C)=O)CC[C@@H]1C(C)C [SIMPLEXIN B] | > 20 µg/mL |  | > 20 µg/mL | > 20 µg/mL |  | > 20 µg/mL
3 | CCCC(=O)O[C@H]1[C@H](C(C)C)[C@@H]2[C@@H]([C@H]3C[C@](C)(O)[C@@H](OC(C)=O)CC[C@@](C)(OC(=O)CCC)[C@@H]2O3)[C@](C)(O)[C@@H]1OC(C)=O [SIMPLEXIN C] | > 20 µg/mL |  | > 20 µg/mL | > 20 µg/mL |  | > 20 µg/mL
4 | CCCC(=O)O[C@H]1[C@H](C(C)C)[C@@H]2[C@@H]([C@H]3C[C@](C)(O)[C@@H](OC(=O)CCC)CC[C@@](C)(OC(=O)CCC)[C@@H]2O3)[C@](C)(O)[C@@H]1OC(C)=O [SIMPLEXIN D] | 15.3 µg/mL (≈ 23.9 µM) | 37.7% | > 20 µg/mL | 14.5 µg/mL (≈ 22.7 µM) | inactive | > 20 µg/mL
5 | C=CC(=O)O[C@H]1CC[C@@](C)(OC(=O)CCC)[C@@H]2O[C@H](C[C@]1(C)O)[C@@H]1[C@H]2[C@@H](C(C)C)[C@H](OC(=O)CCC)[C@@H](OC(C)=O)[C@@]1(C)O [SIMPLEXIN E] | 12.8 µg/mL (≈ 20.4 µM) | 4.8% | 10.7 µg/mL (≈ 17.2 µM) | 7.19 µg/mL (≈ 11.5 µM) | 37.7% | 17.4 µg/mL (≈ 27.8 µM)
6 | CCCC(=O)O[C@]1(C)CC[C@H](OC(C)=O)[C@@](C)(O)C[C@H]2O[C@@H]1[C@@H]1[C@@H](C(C)C)[C@H](O)[C@@H](OC(C)=O)[C@@](C)(O)[C@@H]12 [SIMPLEXIN F] | > 20 µg/mL |  | > 20 µg/mL | > 20 µg/mL |  | > 20 µg/mL
7 | CC(=O)O[C@H]1CC[C@@](C)(OC(C)=O)[C@@H]2O[C@H](C[C@]1(C)O)[C@@H]1[C@H]2[C@@H](C(C)C)[C@H](O)C[C@@]1(C)OC(C)=O [SIMPLEXIN I] | > 20 µg/mL |  | > 20 µg/mL | > 20 µg/mL |  | > 20 µg/mL

Reference: ChEMBL document CHEMBL1152918, “Simplexins A-I, eunicellin-based diterpenoids from the soft coral Klyxum simplex” (2009)
